We go through 14 compounds from ChEMBL document CHEMBL1641459, “Virtual screening and synthesis of quinazolines as novel JAK2 inhibitors” (Bioorg Med Chem, 2011).

Each structure is given as a SMILES string. Active and inactive are the calls of the source. No cut-off for these calls is given here. Where only a bound is given, the exact number is not on record here.

Experiment [1] has as its target Tyrosine-protein kinase JAK2 (Homo sapiens) (UniProt O60674). The experiment is described as follows: Inhibition of recombinant JAK2 at 20 uM.
For experiment [2], the system named is HeLa. The experiment is described as follows: Cytotoxicity against human HeLa cells after 48 hrs by MTT assay. In kind it is functional, cell-based. For orientation: Formazan colour is commonly taken as a measure of viable cells.
Experiment [3] relates to SK-OV-3. Kind of experiment: Cytotoxicity against human SKOV3 cells after 48 hrs by MTT assay. In kind it is functional, cell-based. The following applies: SK-OV-3, 48 h.
Experiment [4] has as its system HT-29. Kind of experiment: Cytotoxicity against human HT-29 cells after 48 hrs by MTT assay. Format: functional, cell-based. The settings on record: HT-29, 48 h.
Experiment [5] concerns HT-29. The experiment is described as follows: Cytotoxicity against human HT-29 cells upto 25 uM after 48 hrs by MTT assay. In kind it is functional, cell-based. Summed up: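 MTT assay: cells seeded at 1 × 10⁵ cells/mL in RPMI-1640 with 10% FBS, compounds added after 24 h at various concentrations and exposed 48 h; MTT (5 mg/mL stock in PBS) added for 4 h, formazan dissolved in DMSO, absorbance read at 540 nm. Cells cultured in RPMI-1640, 10% FBS, 37 °C, 5% CO₂.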

In experiment [6] the target is Tyrosine-protein kinase JAK2 (Homo sapiens) (UniProt O60674). The experiment is described as follows: Inhibition of IL-6-induced JAK2 phosphorylation in human HT-29 cells at 50 to 100 uM by Western blotting. Format: cell-based. The method, boiled down:
(§1)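 HT-29 cells treated with IL-6 for 0.5 h, then compound (10, 20 µM or 50, 100 µM); lysed in ice-cold Hepes/Triton X-100 buffer with protease/phosphatase inhibitors, 30–40 µg protein immunoblotted for JAK2 and p-JAK2, ECL detection, GAPDH control; densitometry as % of control, three independent experiments.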

For experiment [7], the system named is HT-29. Kind of experiment: Induction of cell cycle arrest in human HT-29 cells assessed as increase accumulation at G2/M phase at 10 to 30 uM after 48 hrs by flow cytometry. In kind it is functional, cell-based. Summed up:
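HT-29 cells at 70–80% confluence treated at 10, 20 and 30 µM for 48 h, ethanol-fixed (70%, 1 h on ice), propidium iodide stained with RNase A, DNA content analysed by flow cytometry; three independent experiments, Student's t-test versus untreated control.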
A general note: A flow cytometer gives signals particle by particle.

In experiment [8] the target is Tyrosine-protein kinase JAK2 (Homo sapiens) (UniProt O60674). Kind of experiment: Inhibition of IL-6-induced JAK2 phosphorylation in human HT-29 cells at 10 to 20 uM by Western blotting. Format: cell-based. The method, boiled down: as §1
Sequence of Tyrosine-protein kinase JAK2 (Homo sapiens) (O60674 whole entry): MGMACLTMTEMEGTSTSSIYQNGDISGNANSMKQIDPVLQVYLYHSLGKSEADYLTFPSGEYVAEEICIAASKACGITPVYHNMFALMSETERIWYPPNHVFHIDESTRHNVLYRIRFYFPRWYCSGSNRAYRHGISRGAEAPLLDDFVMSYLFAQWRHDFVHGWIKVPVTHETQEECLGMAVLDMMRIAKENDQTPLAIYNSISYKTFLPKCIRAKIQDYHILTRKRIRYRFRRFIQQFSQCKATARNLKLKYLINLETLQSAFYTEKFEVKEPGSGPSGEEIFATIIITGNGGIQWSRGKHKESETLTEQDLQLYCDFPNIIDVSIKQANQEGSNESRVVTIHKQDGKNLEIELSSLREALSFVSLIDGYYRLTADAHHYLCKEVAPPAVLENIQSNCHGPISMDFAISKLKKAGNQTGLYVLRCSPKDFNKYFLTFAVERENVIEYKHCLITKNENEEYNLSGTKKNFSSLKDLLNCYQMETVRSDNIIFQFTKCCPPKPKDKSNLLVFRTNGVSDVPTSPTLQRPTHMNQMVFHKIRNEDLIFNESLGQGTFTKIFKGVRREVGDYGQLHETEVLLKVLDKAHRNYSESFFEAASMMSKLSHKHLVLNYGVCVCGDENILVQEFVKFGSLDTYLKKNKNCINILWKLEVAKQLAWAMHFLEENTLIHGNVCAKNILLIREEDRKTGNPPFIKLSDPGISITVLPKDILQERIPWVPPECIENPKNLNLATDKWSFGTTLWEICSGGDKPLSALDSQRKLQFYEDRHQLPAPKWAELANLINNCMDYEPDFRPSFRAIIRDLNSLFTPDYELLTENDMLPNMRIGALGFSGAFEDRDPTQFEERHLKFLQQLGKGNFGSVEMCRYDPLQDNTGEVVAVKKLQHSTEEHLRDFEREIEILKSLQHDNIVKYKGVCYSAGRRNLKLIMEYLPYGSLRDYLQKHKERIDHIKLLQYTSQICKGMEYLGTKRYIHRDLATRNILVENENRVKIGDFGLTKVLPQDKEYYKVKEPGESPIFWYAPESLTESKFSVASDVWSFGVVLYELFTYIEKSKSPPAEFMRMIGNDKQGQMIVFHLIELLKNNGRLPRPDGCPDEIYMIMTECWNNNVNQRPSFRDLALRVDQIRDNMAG
In general terms: In western blotting, separated proteins are transferred to a membrane and probed.

For experiment [9], the target named is Tyrosine-protein kinase JAK2 (Mus musculus) (UniProt Q62120). The experiment is described as follows: Inhibition of IL-6-induced JAK2 phosphorylation in mouse embryonic stem cells at 20 uM by Western blotting. Format: cell-based. Summed up:
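Mouse embryonic stem cells pretreated with IL-6, then exposed to compound; p-JAK2 level assessed by Western blotting.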

Experiment [10] addresses Tyrosine-protein kinase JAK2 (Homo sapiens) (UniProt O60674). Kind of experiment: Inhibition of IL-6-induced JAK2 phosphorylation in human HT-29 cells by Western blotting. Format: cell-based. The method, boiled down:
as §1

The target is the same in experiment [11]. The experiment is described as follows: Inhibition of human JAK2-mediated IL6-induced Stat3-STAT3-dependent luciferase activity in human HT-29 cells at 5 to 20 uM by Western blotting. In kind it is cell-based. The following applies: in the assay text read “by luciferase reporter gene assay” for “by Western blotting”. The method, boiled down: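 HT-29 cells co-transfected with pSTAT3-Luc and phRL-TK; after 24 h serum-starved overnight, treated 1 h with compound at varying concentrations and stimulated with IL-6 (20 ng/mL); dual luciferase readout normalised to Renilla; three independent experiments, Student's t-test.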

For experiment [12], the system named is HT-29. The experiment is described as follows: Induction of cell cycle arrest in human HT-29 cells assessed as decrease in accumulation at G1 phase at 5 to 20 uM after 24 hrs by flow cytometry. In kind it is functional, cell-based. The method, boiled down:
(§2)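 HT-29 cells grown to 70–80% confluence, treated at 5, 10 and 20 µM for 24 h, fixed in 70% ethanol 1 h on ice, stained with propidium iodide (50 µg/mL) plus RNase A for 30 min in the dark at room temperature, DNA content by flow cytometry; means of three independent experiments, Student's t-test.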

In experiment [13] the test system is HT-29. The experiment is described as follows: Induction of cell cycle arrest in human HT-29 cells assessed as increase accumulation at G2/M phase at 5 to 20 uM after 24 hrs by flow cytometry. In kind it is functional, cell-based. The method, boiled down:
as §2

Sequence of Tyrosine-protein kinase JAK2 (Mus musculus) (Q62120 whole entry): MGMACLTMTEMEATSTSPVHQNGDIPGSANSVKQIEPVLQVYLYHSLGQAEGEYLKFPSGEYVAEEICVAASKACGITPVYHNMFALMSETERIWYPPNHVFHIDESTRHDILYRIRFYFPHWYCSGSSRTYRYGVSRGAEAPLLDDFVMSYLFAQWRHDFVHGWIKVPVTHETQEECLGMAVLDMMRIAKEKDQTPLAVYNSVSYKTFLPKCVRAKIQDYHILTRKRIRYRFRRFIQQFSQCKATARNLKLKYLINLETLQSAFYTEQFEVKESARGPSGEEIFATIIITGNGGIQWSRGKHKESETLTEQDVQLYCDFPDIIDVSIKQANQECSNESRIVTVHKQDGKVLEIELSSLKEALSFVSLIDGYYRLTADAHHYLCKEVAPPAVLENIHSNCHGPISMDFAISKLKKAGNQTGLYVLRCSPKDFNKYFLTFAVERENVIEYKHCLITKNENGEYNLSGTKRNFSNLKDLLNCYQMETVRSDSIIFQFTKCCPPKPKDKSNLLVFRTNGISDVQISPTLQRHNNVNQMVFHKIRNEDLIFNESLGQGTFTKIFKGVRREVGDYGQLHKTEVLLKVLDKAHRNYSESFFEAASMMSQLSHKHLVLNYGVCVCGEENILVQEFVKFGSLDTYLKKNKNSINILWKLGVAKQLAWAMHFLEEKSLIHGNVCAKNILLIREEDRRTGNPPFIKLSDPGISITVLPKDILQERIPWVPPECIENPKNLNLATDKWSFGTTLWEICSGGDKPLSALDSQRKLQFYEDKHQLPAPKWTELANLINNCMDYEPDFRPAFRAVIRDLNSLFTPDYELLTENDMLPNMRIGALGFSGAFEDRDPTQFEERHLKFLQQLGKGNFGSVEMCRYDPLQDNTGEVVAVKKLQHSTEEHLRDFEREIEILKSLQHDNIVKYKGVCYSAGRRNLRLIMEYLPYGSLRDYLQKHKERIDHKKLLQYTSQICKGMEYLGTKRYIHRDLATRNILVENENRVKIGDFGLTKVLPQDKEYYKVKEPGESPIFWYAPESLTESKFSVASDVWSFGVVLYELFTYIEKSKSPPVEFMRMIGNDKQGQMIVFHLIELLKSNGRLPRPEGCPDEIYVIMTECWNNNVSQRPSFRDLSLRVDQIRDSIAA

As usually defined, the inhibition is the share of the control response that was lost under treatment. What is called IC50 is the point on the concentration scale where inhibition reaches its midpoint. Read a low IC50 as higher potency. As to `COc1cc2ncnc(Nc3nc4c(Cl)cccc4s3)c2cc1OC`, the inhibition in [1] was determined as 14.4%. The IC50 in experiment [2], in experiment [3] and in [4] was over 100 µM each time.
As for `COc1cc2ncnc(Nc3ccc(Br)cc3)c2cc1OC`, the inhibition in experiment [1] came out at 29.3%. In addition, the IC50 in experiment [3] and in [4] was over 100 µM throughout.
As to `COCCNc1ncnc2cc(OC)c(OC)cc12`, the inhibition in [1] stood at 38%. Besides, the IC50 in [2], in experiment [3] and in experiment [4] was over 100 µM each time.
With `COc1cc2ncnc(NCCN3CCOCC3)c2cc1OC`, in [1], the inhibition worked out at 29.5%. Also, the IC50 in experiment [2], in experiment [3] and in [4] was over 100 µM throughout.
With `N#C/C(=C\c1ccc(O)c(O)c1)C(=O)NCc1ccccc1`, the outcome in experiment [5] was inactive. In addition, in [1], the inhibition was determined as 55.1%. Besides, the inhibition result in experiment [6] was “Active”. Further, the result in [7] was Active. In addition, in [8], the inhibition entry was “inactive”. For the same compound, the figures for the IC50 in [2] and in experiment [4] were over 100 µM and 78.5 µM, respectively.
For the compound `COc1cc2ncnc(NN3CCOCC3)c2cc1OC`, the inhibition in [1] turned out to be 44.4%. Also, the inhibition entry in [9] was “Active”. For the same compound, the IC50 in [2], in experiment [3] and in experiment [4] was over 100 µM each time.
With `COc1cc2ncnc(Nc3cccc4ccccc34)c2cc1OC`, the inhibition is 43% in [1] and “Dose-dependent effect” in experiment [10]. Besides, the IC50 in experiment [2] came out at 8.02 µM; in experiment [3], 16.7 µM; in experiment [4], 7.65 µM. Besides, the inhibition entry in [11] is “Active”. Further, the outcome in [12] and in experiment [13] was Active.
In the case of `COc1cc2ncnc(Nc3ccccc3C)c2cc1OC`, the inhibition in experiment [1] came out at 10.6%. The IC50 in experiment [2], in [3] and in experiment [4] was over 100 µM in each case.
`COc1cc2ncnc(Nc3ccc(O)cc3)c2cc1OC`: the inhibition in experiment [1] is 33.1%. Moreover, the IC50 turned out to be 51.5 µM in [2], 74.6 µM in [3] and 93 µM in [4].
The like results for `COc1cccc(Nc2ncnc3cc(OC)c(OC)cc23)c1` were, in that order, 29.4%, over 100 µM, over 100 µM and over 100 µM.
For `COc1ccc(CCNc2ncnc3cc(OC)c(OC)cc23)cc1OC`, in that order: 25.3%, over 100 µM, over 100 µM and over 100 µM.
The like results for `COc1cc2ncnc(Nc3cccc(O)c3)c2cc1OC` were, in that order, 23.8%, 43.9 µM, 37.5 µM and 59.7 µM.
Take `COc1ccc(Nc2ncnc3cc(OC)c(OC)cc23)cc1`: the IC50 in experiment [3] was over 100 µM.
`COc1cc2ncnc(Nc3ccc(C)cc3)c2cc1OC`: in experiment [1], the inhibition was found to be 18.4%. Further, the half-maximal inhibitory concentration (IC50) is 99.5 µM in experiment [2], 91.9 µM in experiment [3] and 57.9 µM in experiment [4].
